Activity calls are given as the source filed them. No cut-off for these calls is given here.
Tests used:
Staphylococcus aureus [1] = assay: Bactericidal activity against […] Staphylococcus aureus ATCC 25923 assessed as reduction in colony forming unit at 0.5 times MIC by time kill assay; format: functional, organism-based
Procedure, shortened: (§1)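 Samples at 0, 3, 6, 9, 12 and 24 h were serially diluted in MH broth and plated on tryptic soy agar. CFU/mL from colony counts after 24 h at 37 °C.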

Staphylococcus aureus [2] = assay: Bactericidal activity against […] Staphylococcus aureus ATCC 25923 assessed as log reduction in colony forming unit at 4 times MIC after 3 hrs by time kill assay; format: functional; procedure, shortened: as §1
Staphylococcus aureus [3] = assay: In vivo antibacterial activity against […] Staphylococcus aureus ATCC 25923 infected in Kunming mouse assessed as reduction in bacterial load at 25 mg/kg, ip administered 1 hr post bacterial infection and measured after 1 hr post compound treatment; format: functional, organism-based
Procedure, shortened: (§2)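 Kunming mice (~25 g, 6 per group) infected intravenously with 6 × 10⁷ CFU S. aureus ATCC25923 in 0.2 mL saline. About 1 h later, 1, 5 or 25 mg/kg was given intraperitoneally in 0.5 mL vehicle, with linezolid as reference. Orbital blood (100 µL) was taken before and 1 h after treatment, spread on MH agar and counted after 24 h.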

Staphylococcus aureus [4] = assay: Antibacterial activity against Staphylococcus aureus ATCC 25923 assessed as reduction in bacterial growth measured after 18 passages by resistance development assay relative to control; format: functional; settings: time 24 hrs
Procedure, shortened: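 Serial-passage resistance test with S. aureus ATCC25923. Cells from wells at 0.5× MIC made the next inoculum (~10⁷ CFU/mL), and the MIC was redetermined after 24 h at 37 °C.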

Enterococcus faecalis = assay: Antibacterial activity against vancomycin-resistant Enterococcus faecalis ATCC 51299 assessed as bacterial growth inhibition incubated for 24 hrs by CLSI protocol based broth microdilution method; format: functional
Bacillus pumilus [5] = assay: Bactericidal activity against penicillin-susceptible Bacillus pumilus CMCC 63202 measured after 24 hrs by CLSI protocol based method; format: functional
Procedure, shortened: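 MBC followed on from the 24 h broth microdilution MIC plates. Aliquots from clear wells were spread on tryptic soy agar and incubated aerobically at 37 °C for 24 h. MBC was the minimum concentration giving no colonies.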

[6] = molecular target: T1, Cell division protein FtsZ (Bacillus subtilis) (UniProt A5Z1V5); assay: Induction of Bacillus subtilis FtsZ polymerization by fluorescence spectrophotometry; settings: dose 2.5-10 µg/ml, time 800.0 sec
T1 sequence (whole entry): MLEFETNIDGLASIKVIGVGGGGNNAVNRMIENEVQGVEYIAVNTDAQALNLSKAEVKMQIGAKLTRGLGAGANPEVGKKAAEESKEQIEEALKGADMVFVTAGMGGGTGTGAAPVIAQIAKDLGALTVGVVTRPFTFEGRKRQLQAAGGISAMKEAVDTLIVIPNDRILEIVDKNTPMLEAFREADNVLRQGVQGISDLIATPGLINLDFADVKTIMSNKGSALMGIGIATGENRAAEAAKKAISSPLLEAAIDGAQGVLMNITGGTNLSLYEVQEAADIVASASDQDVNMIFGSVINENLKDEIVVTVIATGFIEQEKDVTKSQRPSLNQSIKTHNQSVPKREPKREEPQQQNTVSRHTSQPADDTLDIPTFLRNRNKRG
Procedure, shortened: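 Light scattering of B. subtilis FtsZ in 20 mM Tris pH 7.4 with 20 mM KCl, 5 mM MgCl₂ and 0.01% Triton X-100. Protein was preincubated in a cuvette with vehicle (2% DMSO) or compound. GTP was added last (2 mM final), and scattering at excitation 411 nm / emission 430 nm was followed for 800 s.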

Staphylococcus aureus [7] = assay: In vivo antibacterial activity against […] Staphylococcus aureus ATCC 25923 infected in Kunming mouse assessed as reduction in bacterial load at 1 mg/kg, administered 1 hr post bacterial infection and measured after 1 hr post compound treatment; format: functional, organism-based; procedure, shortened: as §2
Bacillus subtilis [8] = assay: Antibacterial activity against penicillin-susceptible Bacillus subtilis ATCC 9372 assessed as bacterial growth inhibition incubated for 24 hrs by CLSI protocol based broth microdilution method; format: functional
Staphylococcus aureus [9] = assay: Bactericidal activity against penicillin-resistant Staphylococcus aureus measured after 24 hrs by CLSI protocol based method; format: functional
Procedure, shortened: (§3)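 MBC after broth microdilution. After 24 h, aliquots from clear wells were plated on tryptic soy agar and incubated aerobically 24 h at 37 °C. MBC was the lowest concentration giving no colonies.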

[10] = molecular target: T1, Cell division protein FtsZ (Bacillus subtilis); assay: Induction of Bacillus subtilis FtsZ polymerization assessed as formation of bundling of FtsZ protofilaments at 10 ug/ml after 20 mins by transmission electron microscopic analysis; settings: dose 10.0 µg/ml
Procedure, shortened: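 B. subtilis FtsZ was incubated with or without compound for 20 min in Tris pH 7.4 polymerization buffer (KCl, MgCl₂, Triton X-100, GTP). Samples were applied to glow-discharged Formvar carbon-coated copper grids for 10 min, negatively stained with 1% phosphotungstic acid for 1 min, air-dried and imaged by TEM.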

[11] = tested on: Staphylococcus epidermidis; assay: Ratio of MBC to MIC against penicillin-resistant Staphylococcus epidermidis; format: functional
Procedure, shortened: (§4)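 MBC/MIC ratio from the broth microdilution MIC (24 h, 37 °C, MH broth) and the MBC (clear wells subcultured on tryptic soy agar, 24 h). A ratio ≤4 is read as bactericidal per CLSI.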

Enterococcus faecium = assay: Antibacterial activity against vancomycin-susceptible Enterococcus faecium ATCC19434 assessed as bacterial growth inhibition incubated for 24 hrs by CLSI protocol based broth microdilution method; settings: ATCC19434, 24 h
Staphylococcus aureus [12] = assay: Ratio of MBC to MIC against penicillin-resistant Staphylococcus aureus; format: functional; procedure, shortened: as §4
Staphylococcus aureus [13] = assay: Ratio of MBC to MIC against erythromycin-susceptible Staphylococcus aureus ATCC 25923; format: functional; procedure, shortened: as §4
Escherichia coli = assay: Antibacterial activity against penicillin-susceptible Escherichia coli ATCC 25922 assessed as inhibition of bacterial growth measured by broth microdilution method; format: functional; settings: time 24 hrs
Procedure, shortened: (§5)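 Broth microdilution in Mueller Hinton broth. A 0.5 McFarland suspension was diluted tenfold, giving an inoculum of 1.5 × 10⁷ cfu/mL. This was added to 2-fold serial compound dilutions from […]. Plates were incubated aerobically at 37 °C for 24 h. MIC was the lowest concentration with no visible turbidity.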

[14] = tested on: Staphylococcus epidermidis; assay: Bactericidal activity against penicillin-resistant Staphylococcus epidermidis measured after 24 hrs by CLSI protocol based method; format: functional; procedure, shortened: as §3
Pseudomonas aeruginosa = assay: Antibacterial activity against penicillin-susceptible Pseudomonas aeruginosa ATCC27853 assessed as bacterial growth inhibition incubated for 24 hrs by CLSI protocol based broth microdilution method; format: functional
[15] = tested on: Staphylococcus epidermidis; assay: Antibacterial activity against penicillin-resistant Staphylococcus epidermidis assessed as inhibition of bacterial growth measured by broth microdilution method; format: functional; settings: time 24 hrs
Bacillus pumilus [16] = assay: Ratio of MBC to MIC against penicillin-susceptible Bacillus pumilus CMCC 63202; format: functional; procedure, shortened: as §4
Bacillus subtilis [17] = assay: Ratio of MBC to MIC against penicillin-susceptible Bacillus subtilis ATCC 9372; format: functional
Procedure, shortened: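 Ratio of MBC to MIC, both measured by broth microdilution in MH broth (37 °C, 24 h); MBC was scored by subculturing clear wells onto tryptic soy agar for 24 h. Following CLSI, a ratio of 4 or less counts as bactericidal.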

Staphylococcus aureus [18] = assay: Antibacterial activity against Staphylococcus aureus assessed as inhibition of bacterial growth measured by broth microdilution method; format: functional; settings: time 24 hrs; procedure, shortened: as §5
Bacillus pumilus [19] = assay: Antibacterial activity against penicillin-susceptible Bacillus pumilus CMCC 63202 assessed as bacterial growth inhibition by broth dilution method; format: functional; settings: time 24 hrs; procedure, shortened: as §5

Q: Which MIC (Staphylococcus aureus [1]) does the source give for `C[n+]1c2ccccc2c(/C=C/c2ccc(C(C)(C)C)cc2)c2ccccc21.[I-]` here?
A: inactive

Q: And the Activity (Staphylococcus aureus [2])?
A: 2.2 CFU

Q: What about the Activity (Staphylococcus aureus [3]) of the same molecule?
A: Active

Q: And the fold change (FC) (Staphylococcus aureus [4])?
A: 2

Q: And the MIC (Enterococcus faecalis)?
A: 4 µg/mL

Q: What about the MBC (Bacillus pumilus [5]) of the same molecule?
A: 2 µg/mL

Q: And the Activity [6]?
A: Dose-Dependent Effect

Q: What about the Activity (Staphylococcus aureus [7]) of the same molecule?
A: inactive

Q: And the MIC (Bacillus subtilis [8])?
A: 0.25 µg/mL

Q: And the MBC (Staphylococcus aureus [9])?
A: 4 µg/mL

Q: What about the Activity [10] of the same molecule?
A: Active

Q: And the Ratio [11]?
A: 1

Q: And the MIC (Enterococcus faecium)?
A: 4 µg/mL

Q: And the Ratio (Staphylococcus aureus [12])?
A: 2

Q: What about the Ratio (Staphylococcus aureus [13]) of the same molecule?
A: 4

Q: What about the MIC (Escherichia coli) of the same molecule?
A: > 64 µg/mL

Q: What about the MIC [14] of the same molecule?
A: 1 µg/mL

Q: What about the MIC (Pseudomonas aeruginosa) of the same molecule?
A: > 64 µg/mL

Q: And the MIC [15]?
A: 1 µg/mL

Q: And the Ratio (Bacillus pumilus [16])?
A: 4

Q: And the Ratio (Bacillus subtilis [17])?
A: 2

Q: What about the MIC (Staphylococcus aureus [18]) of the same molecule?
A: 0.5 µg/mL

Q: And the MIC (Bacillus pumilus [19])?
A: 0.5 µg/mL

— ChEMBL document CHEMBL4837210 (Eur J Med Chem, 2021)
